What was measured:
Homo sapiens [1] = species on record: Homo sapiens; assay: Test inhibition of LTB4 production in human peripheral blood polymorphonuclear leukocytes (HPMN); format: functional
Procedure, shortened: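 LTB4 generation measured in human peripheral blood polymorphonuclear leukocytes. IC50 values are the mean of at least two independent determinations, though some values come from a single titration.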

Homo sapiens [2] = species on record: Homo sapiens; assay: Compound was tested for the inhibition of LTB4 production in human whole blood (HWB); format: functional
Procedure, shortened: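 LTB4 generation measured in human whole blood. IC50 values are the mean of at least two independent titrations, though some values come from a single titration. Where more than two IC50 values were determined, the 95% confidence limits were within 90% of the mean.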

[3] = target: T1, Polyunsaturated fatty acid 5-lipoxygenase (Homo sapiens, UniProt P09917); assay: Potency to inhibit oxidation of arachidonic acid by recombinant human 5-lipoxygenase
T1 sequence (P09917 whole entry): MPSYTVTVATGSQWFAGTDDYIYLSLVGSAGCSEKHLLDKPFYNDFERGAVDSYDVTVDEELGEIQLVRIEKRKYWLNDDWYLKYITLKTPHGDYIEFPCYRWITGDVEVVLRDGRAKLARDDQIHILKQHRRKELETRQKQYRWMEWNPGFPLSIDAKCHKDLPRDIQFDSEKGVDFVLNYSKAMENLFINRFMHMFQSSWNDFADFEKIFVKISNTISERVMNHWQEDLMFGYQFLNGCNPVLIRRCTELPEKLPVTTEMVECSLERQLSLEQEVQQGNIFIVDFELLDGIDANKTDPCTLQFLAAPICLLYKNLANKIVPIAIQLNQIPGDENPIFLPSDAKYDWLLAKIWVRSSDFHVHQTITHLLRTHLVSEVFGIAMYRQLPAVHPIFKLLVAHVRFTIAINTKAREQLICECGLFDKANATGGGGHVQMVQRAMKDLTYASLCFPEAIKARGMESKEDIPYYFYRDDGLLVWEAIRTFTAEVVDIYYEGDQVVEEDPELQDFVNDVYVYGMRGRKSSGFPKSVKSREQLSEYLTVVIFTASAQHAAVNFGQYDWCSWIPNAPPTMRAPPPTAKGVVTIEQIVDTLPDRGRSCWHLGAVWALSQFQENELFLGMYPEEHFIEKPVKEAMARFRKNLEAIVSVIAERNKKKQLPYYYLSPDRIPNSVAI

IC50 (Homo sapiens [1]; Homo sapiens) [µM]	IC50 (Homo sapiens [2]; Homo sapiens, Blood) [µM]	IC50 [3] [µM]	IC50 (Homo sapiens [1]) [µM]	IC50 (Homo sapiens [2]) [µM]	SMILES
0.002	0.13	0.05	–	–	O=C(c1cc(-c2ccoc2)c2ccc(OCc3cccc(C4(O)CCOCC4)c3)cc2c1)c1nccs1
0.005	0.45	0.28	–	–	O=C1OCc2c1cc1cc(OCc3cccc(C4(O)CCOCC4)c3)ccc1c2-c1ccco1
–	–	0.14	0.007	–	O=C1OCc2c1cc1cc(OCc3cccc(C4(O)CC5COC(C4)O5)c3)ccc1c2-c1ccoc1 (stereo in doubt; 3u)
0.003	0.9	0.18	–	–	CC1CC(O)(c2cccc(COc3ccc4c(-c5ccccc5)c5c(cc4c3)C(=O)OC5)c2)CC(C)O1 (configuration not stated)
0.08	> 3	> 6	–	–	CC1(C)OC(=O)c2cc3cc(OCc4cccc(C5(O)CCOCC5)c4)ccc3c(-c3ccccc3)c21
0.026	> 3	5.5	–	–	O=C1OCc2c1cc1cc(OCc3cccc(C4(O)CCOCC4)c3)ccc1c2-c1ccc(Cl)cc1
0.009	–	0.26	–	–	OCc1cc(-c2ccccc2)c2ccc(OCc3cccc(C4(O)CCOCC4)c3)cc2c1
–	2	–	–	–	CC(c1cc2ccccc2s1)N(O)C(N)=O (configuration not stated) [ZILEUTON]
> 0.7	> 3	> 6	–	–	O=C1OC(O)c2c1cc1cc(OCc3cccc(C4(O)CCOCC4)c3)ccc1c2-c1ccccc1 (configuration not stated)
0.003	0.05	0.07	–	–	OC1(c2cccc(COc3ccc4c(-c5ccoc5)cc(C5=NCCO5)cc4c3)c2)CCOCC1
0.028	0.675	0.52	–	–	CC(O)c1cc(-c2ccccc2)c2ccc(OCc3cccc(C4(O)CCOCC4)c3)cc2c1 (configuration not stated)
0.018	1.8	0.36	–	–	O=C1OCc2c1cc1cc(OCc3cccc(C4(O)CCOCC4)c3)ccc1c2-c1ccccc1F
0.19	–	–	–	–	O=C(O)c1cc(-c2ccccc2)c2ccc(OCc3cccc(C4(O)CCOCC4)c3)cc2c1
0.089	–	6	–	–	COc1ccc(-c2c3c(cc4cc(OCc5cccc(C6(O)CCOCC6)c5)ccc24)C(=O)OC3)cc1
0.027	> 3	0.4	–	–	O=C1OCc2c1cc1cc(OCc3cccc(C4(O)CC5C=CC(C4)O5)c3)ccc1c2-c1ccccc1 (configuration not stated)
0.001	0.66	0.14	–	–	OC1(c2cccc(COc3ccc4c(-c5ccoc5)cc(Cc5nccs5)cc4c3)c2)CCOCC1
0.002	0.14	–	–	–	O=C1OCc2c1cc1cc(OCc3cccc(C4(O)CCOCC4)c3)ccc1c2-c1ccccc1
0.003	0.1	0.07	–	–	COC(=O)c1cc(-c2ccccc2)c2ccc(OCc3cccc(C4(O)CCOCC4)c3)cc2c1
0.015	–	2.2	–	–	CCCCc1cc(C(=O)OC)cc2cc(OCc3cccc(C4(O)CCOCC4)c3)ccc12
0.001	0.2	0.07	–	–	O=C(c1ccccc1)c1cc(-c2ccoc2)c2ccc(OCc3cccc(C4(O)CCOCC4)c3)cc2c1
0.002	0.09	0.13	–	–	CC(=O)c1cc(-c2ccccc2)c2ccc(OCc3cccc(C4(O)CCOCC4)c3)cc2c1
0.017	2.9	0.19	–	–	CC1(C)COC(c2cc(-c3ccoc3)c3ccc(OCc4cccc(C5(O)CCOCC5)c4)cc3c2)=N1
> 0.7	> 3	> 6	–	–	OC1(c2cccc(COc3ccc4c(-c5ccccc5)cc(-c5nn[nH]n5)cc4c3)c2)CCOCC1
0.002	0.01	0.03	–	–	N#Cc1cc(-c2ccoc2)c2ccc(OCc3cccc(C4(O)CCOCC4)c3)cc2c1
0.002	0.05	0.027	–	–	O=C1OCc2c1cc1cc(OCc3cccc(C4(O)CCOCC4)c3)ccc1c2-c1ccsc1
–	–	0.34	0.021	2.1	O=C1OCc2c1cc1cc(OCc3cccc(C4(O)CC5COC(C4)O5)c3)ccc1c2-c1ccoc1 (stereo in doubt; 3v)

IC50 (Homo sapiens [1]; Homo sapiens) [µM]	IC50 (Homo sapiens [2]; Homo sapiens, Blood) [µM]	IC50 [3] [µM]	IC50 (Homo sapiens [1]) [µM]	IC50 (Homo sapiens [2]) [µM]	SMILES
0.002	0.12	0.023	–	–	COC1CC(O)(c2cccc(COc3ccc4c(-c5ccccc5)c5c(cc4c3)C(=O)OC5)c2)CCO1 (configuration not stated)
0.015	1.6	0.81	–	–	O=C1OCc2c1cc1cc(OCc3cccc(C4(O)CCOC(O)C4)c3)ccc1c2-c1ccccc1 (configuration not stated)
0.003	0.15	0.19	–	–	N#Cc1cc(-c2ccoc2)c2ccc(OCc3cccc(C4(O)CC5COC(C4)O5)c3)cc2c1 (configuration not stated)
> 0.062	–	> 6	–	–	OC1(c2cccc(COc3ccc4c(-c5ccoc5)cc(-c5nc6ccccc6s5)cc4c3)c2)CCOCC1
0.011	1.1	0.38	–	–	O=C1OCc2c1cc1cc(OCc3cccc(C4(O)CCOCC4)c3)ccc1c2-c1ccccc1Cl
0.002	0.1	0.026	–	–	O=C1OCc2c1cc1cc(OCc3cccc(C4(O)CCOCC4)c3)ccc1c2-c1ccoc1
0.004	0.2	0.16	–	–	COCc1cc(-c2ccccc2)c2ccc(OCc3cccc(C4(O)CCOCC4)c3)cc2c1
0.003	0.1	0.12	–	–	N#Cc1cc(-c2ccccc2)c2ccc(OCc3cccc(C4(O)CCOCC4)c3)cc2c1
0.003	0.41	0.14	–	–	O=C1OCc2c1cc1cc(OCc3cccc(C4(O)CCOCC4)c3)ccc1c2-c1ccc(F)cc1
0.004	0.26	0.08	–	–	COc1cccc(-c2c3c(cc4cc(OCc5cccc(C6(O)CCOCC6)c5)ccc24)C(=O)OC3)c1
0.006	0.54	0.24	–	–	O=C1OCc2c1cc1cc(OCc3cccc(C4(O)CC5COC(C4)O5)c3)ccc1c2-c1ccccc1 (configuration not stated)
0.035	> 3	0.39	–	–	O=C1CC(O)(c2cccc(COc3ccc4c(-c5ccccc5)c5c(cc4c3)C(=O)OC5)c2)CCO1 (configuration not stated)
0.008	1	0.32	–	–	O=C1OCc2c1cc1cc(OCc3cccc(C4(O)CC5CCC(C4)O5)c3)ccc1c2-c1ccccc1 (configuration not stated)
0.059	–	–	–	–	CC(C)(O)c1cc(-c2ccccc2)c2ccc(OCc3cccc(C4(O)CCOCC4)c3)cc2c1
> 0.07	–	> 6	–	–	COC(=O)c1cc(Cc2ccccc2)c2ccc(OCc3cccc(C4(O)CCOCC4)c3)cc2c1
0.025	1.2	0.72	–	–	O=C1OCc2c1cc1cc(OCc3cccc(C4(O)CCOCC4)c3)ccc1c2-c1cccnc1
0.04	–	0.64	–	–	OC1(c2cccc(COc3ccc4c(-c5ccccc5)cc(Cn5ccnc5)cc4c3)c2)CCOCC1
0.002	0.08	0.08	–	–	Cn1nnc(-c2cc(-c3ccoc3)c3ccc(OCc4cccc(C5(O)CCOCC5)c4)cc3c2)n1
0.15	> 3	1.3	–	–	CC1OC(=O)c2cc3cc(OCc4cccc(C5(O)CCOCC5)c4)ccc3c(-c3ccccc3)c21 (configuration not stated)
0.004	0.31	0.12	–	–	Cn1nnc(-c2cc(-c3ccccc3)c3ccc(OCc4cccc(C5(O)CCOCC5)c4)cc3c2)n1
0.002	0.075	0.05	–	–	OC1(c2cccc(COc3ccc4c(-c5ccoc5)cc(C5=NCCS5)cc4c3)c2)CCOCC1
0.041	> 1	1.2	–	–	COC(C)c1cc(-c2ccccc2)c2ccc(OCc3cccc(C4(O)CCOCC4)c3)cc2c1 (configuration not stated)
0.007	0.37	0.12	–	–	O=C(c1cccnc1)c1cc(-c2ccoc2)c2ccc(OCc3cccc(C4(O)CCOCC4)c3)cc2c1
0.01	0.08	0.33	–	–	COC1(c2cc(F)cc(OCc3ccc4c(ccc(=O)n4C)c3)c2)CCOCC1 [ZD-2138]
> 0.067	> 10	3	–	–	Cn1nnnc1-c1cc(-c2ccccc2)c2ccc(OCc3cccc(C4(O)CCOCC4)c3)cc2c1
0.01	> 1	0.76	–	–	CCc1cc(-c2ccccc2)c2ccc(OCc3cccc(C4(O)CCOCC4)c3)cc2c1

Reference: ChEMBL document CHEMBL1129067, “Dioxabicyclooctanyl naphthalenenitriles as nonredox 5-lipoxygenase inhibitors: structure-activity relationship study directed toward the improvement of metabolic stability” (J Med Chem, 1996)
